{"source": "ChEMBL document CHEMBL3779801", "about": "“Discovery of the Selective CYP17A1 Lyase Inhibitor BMS-351 for the Treatment of Prostate Cancer” (ACS Med Chem Lett, 2016)", "key": {"[1]": {"assay": "Metabolic stability in human liver microsomes assessed as parent compound remaining at 0.5 uM incubated for 10 mins", "assay_type": "ADME", "settings": "read-out: Stability", "outline": "(§1)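 Compound at 0.5 μM was incubated with human, mouse or cynomolgus liver microsomes for 10 min.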"}, "[2]": {"system": "Cynomolgus monkey", "assay": "Effect on cortisol level in one day castrated cynomolgus monkey assessed as baseline level at 1.5 mg/kg, po bid for 24 hrs by radiometric immunoassay", "assay_type": "ADME, organism-based, Macaca fascicularis", "settings": "in vivo"}, "[3]": {"assay": "Inhibition of cynomolgus monkey CYP11B1 using hydroxy progesterone as substrate incubated for 120 mins by LC-MS method", "parameters": "species or system Macaca fascicularis"}, "[4]": {"assay": "AUC in cynomolgus monkey plasma at 4 mg/kg, po after 0.25 to 45 hrs by LC-MS/MS analysis", "assay_type": "ADME, organism-based, Macaca fascicularis", "parameters": "dose 4 mg/kg, time upper 45 hr, time lower 0.25 hr, route oral", "outline": "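Cynomolgus monkeys were dosed orally from a solution formulation. Plasma parameters are given as mean ± standard deviation.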"}, "[5]": {"assay": "Tmax in one day castrated cynomolgus monkey at 1.5 mg/kg, po bid measured after second dose administered at 8 hrs", "assay_type": "ADME, organism-based, Macaca fascicularis", "settings": "male, in vivo", "outline": "(§2)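 Castrated cynomolgus monkeys were studied over one day with oral BID dosing at time 0 and 8 h. Plasma levels were sampled at set time points over 1–24 h and reported as average ± standard deviation in nM, n = 4.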"}, "[6]": {"assay": "Metabolic stability in cynomolgus monkey liver microsomes assessed as parent compound remaining at 0.5 uM incubated for 10 mins", "assay_type": "ADME, Macaca fascicularis", "settings": "read-out: Stability", "outline": "as §1"}, "[7]": {"target": "T1, Steroid 21-hydroxylase (Homo sapiens, UniProt P08686)", "T1 sequence (P08686 whole entry)": "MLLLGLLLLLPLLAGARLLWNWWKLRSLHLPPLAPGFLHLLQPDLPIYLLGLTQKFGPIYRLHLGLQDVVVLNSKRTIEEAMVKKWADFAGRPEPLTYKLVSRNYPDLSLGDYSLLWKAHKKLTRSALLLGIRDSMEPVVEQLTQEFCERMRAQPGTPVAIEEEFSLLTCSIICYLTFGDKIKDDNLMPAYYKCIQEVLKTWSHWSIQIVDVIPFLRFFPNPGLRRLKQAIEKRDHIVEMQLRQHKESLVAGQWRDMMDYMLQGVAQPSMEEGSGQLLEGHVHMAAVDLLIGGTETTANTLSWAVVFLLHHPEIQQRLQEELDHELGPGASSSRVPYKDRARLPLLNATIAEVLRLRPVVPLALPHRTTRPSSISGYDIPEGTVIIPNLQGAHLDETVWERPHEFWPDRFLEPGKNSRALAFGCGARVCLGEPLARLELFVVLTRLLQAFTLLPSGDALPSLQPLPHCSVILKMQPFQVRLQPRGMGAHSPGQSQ", "assay": "Inhibition of CYP21A2 in human H295R cells using hydroxy progesterone as substrate incubated for 120 mins by LC-MS method", "assay_type": "ADME, cell-based"}, "[8]": {"target": "T2, Steroid 17-alpha-hydroxylase/17,20 lyase (Homo sapiens, UniProt P05093)", "T2 sequence (P05093 whole entry)": "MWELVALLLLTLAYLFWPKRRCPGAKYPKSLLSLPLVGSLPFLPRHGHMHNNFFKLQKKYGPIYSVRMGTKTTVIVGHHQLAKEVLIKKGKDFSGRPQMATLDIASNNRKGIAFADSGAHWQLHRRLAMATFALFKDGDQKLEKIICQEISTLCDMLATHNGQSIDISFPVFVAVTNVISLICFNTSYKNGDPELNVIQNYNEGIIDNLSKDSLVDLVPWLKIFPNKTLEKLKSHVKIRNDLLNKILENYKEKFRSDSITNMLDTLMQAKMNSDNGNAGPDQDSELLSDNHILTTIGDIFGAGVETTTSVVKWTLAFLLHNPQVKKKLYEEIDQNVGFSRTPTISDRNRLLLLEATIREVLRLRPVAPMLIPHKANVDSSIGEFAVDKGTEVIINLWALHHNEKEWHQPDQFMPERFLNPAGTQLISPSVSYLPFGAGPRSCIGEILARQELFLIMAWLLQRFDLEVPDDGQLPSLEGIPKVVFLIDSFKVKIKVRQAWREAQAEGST", "assay": "Selectivity ratio of human CYP17A1 hydroxylase activity expressed in Escherichia coli using pregnenolone substrate to human CYP17A1 lyase activity expressed in HEK293 cell microsomes using [3H]-hydroxypregnenolone substrate", "outline": "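Hydroxylase and lyase activities were run with different enzyme preparations, so the hydroxylase/lyase ratios are estimates.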"}, "[9]": {"assay": "Metabolic stability in mouse liver microsomes assessed as parent compound remaining at 0.5 uM incubated for 10 mins", "assay_type": "ADME", "settings": "read-out: Stability", "outline": "as §1"}, "[10]": {"system": "Cynomolgus monkey", "assay": "Free plasma concentration in cynomolgus monkey plasma at 1 mg/kg, po by LC-MS/MS analysis", "assay_type": "ADME, organism-based, Macaca fascicularis", "settings": "in vivo"}, "[11]": {"system": "Cynomolgus monkey", "assay": "Ratio of Cmax to Cmean in cynomolgus monkey plasma at 4 mg/kg, po after 0.25 to 45 hrs by LC-MS/MS analysis", "assay_type": "ADME, organism-based, Macaca fascicularis", "settings": "in vivo"}, "[12]": {"assay": "Inhibition of cynomolgus monkey CYP21A2 using hydroxy progesterone as substrate incubated for 120 mins by LC-MS method", "parameters": "species or system Macaca fascicularis"}, "[13]": {"target": "T3, Cytochrome P450 1A2 (Homo sapiens, UniProt P05177)", "T3 sequence (P05177 whole entry)": "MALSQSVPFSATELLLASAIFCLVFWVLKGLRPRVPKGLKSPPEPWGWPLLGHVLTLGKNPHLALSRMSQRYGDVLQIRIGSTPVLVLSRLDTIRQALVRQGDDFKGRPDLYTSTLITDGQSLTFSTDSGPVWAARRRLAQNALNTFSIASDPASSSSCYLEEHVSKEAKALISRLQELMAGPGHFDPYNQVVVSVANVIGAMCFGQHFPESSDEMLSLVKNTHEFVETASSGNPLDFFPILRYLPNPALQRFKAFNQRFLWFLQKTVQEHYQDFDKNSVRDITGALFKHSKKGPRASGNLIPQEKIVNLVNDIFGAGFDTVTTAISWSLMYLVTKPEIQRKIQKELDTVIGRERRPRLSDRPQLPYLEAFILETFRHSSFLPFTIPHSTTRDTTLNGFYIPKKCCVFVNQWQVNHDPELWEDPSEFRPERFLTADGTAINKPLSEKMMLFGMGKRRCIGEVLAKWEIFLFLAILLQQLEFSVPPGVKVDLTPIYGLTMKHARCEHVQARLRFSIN", "assay": "Inhibition of CYP1A2 (unknown origin)", "assay_type": "ADME"}, "[14]": {"assay": "Tmax in one day castrated cynomolgus monkey at 1.5 mg/kg, po bid", "assay_type": "ADME, organism-based, Macaca fascicularis", "settings": "male, in vivo", "outline": "as §2"}}}
{"molecule": "Cc1ccncc1-c1cccc2c1ncn2CC(F)(F)F", "values": [{"measurement": "remaining at 10 min, 0.5 µM", "setting": "[1]", "value": 90, "unit": "%"}, {"measurement": "Activity", "setting": "[2]", "value": "Non-toxic"}, {"measurement": "IC50", "setting": "[3]", "value": "> 7.5", "unit": "µM"}, {"measurement": "AUC", "setting": "[4]", "value": 12.3, "unit": "µM·h"}, {"measurement": "Tmax", "setting": "[5]", "value": 9.5, "unit": "h"}, {"measurement": "remaining at 10 min, 0.5 µM", "setting": "[6]", "value": 83, "unit": "%"}, {"measurement": "IC50", "setting": "[7]", "value": "> 7.5", "unit": "µM"}, {"measurement": "Selectivity ratio", "setting": "[8]", "value": 10}, {"measurement": "remaining at 10 min, 0.5 µM", "setting": "[9]", "value": 66, "unit": "%"}, {"measurement": "Cp(f)", "setting": "[10]", "value": 80, "unit": "nM"}, {"measurement": "Ratio", "setting": "[11]", "value": 16}, {"measurement": "IC50", "setting": "[12]", "value": "> 7.5", "unit": "µM"}, {"measurement": "IC50", "setting": "[13]", "value": 9, "unit": "µM"}, {"measurement": "Tmax", "setting": "[14]", "value": 1, "unit": "h"}]}
